Active and inactive are the calls of the source. The calls are words filed in the database; no cut-off is given here.
Legend:
[1] = test system: SW-620; experiment: Antitumor activity against human SW620 cells xenografted in BALB/c-nude mouse assessed as reduction of tumor weight at 100 mg/kg, po administered every other day from day 2 to 21 (reference value: 417 mg); assay type: functional
Procedure, shortened: (§1)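 Male BALB/c-nude mice; 2 × 10^6 tumour cells in 0.2 mL PBS injected intradermally into the flank on day 0, n = 10 per group. Oral dosing every other day for 3 weeks, starting 2 days after inoculation. Caliper tumour volume = (width)2 × length/2, measured periodically. Tumours excised and weighed at day 21. Means ± SE.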

[2] = test system: HCT-116; experiment: Antitumor activity against human HCT116 cells xenografted in BALB/c-nude mouse assessed as reduction of tumor weight at 100 mg/kg, po administered every other day from day 2 to 21 (reference value: 469 mg); assay type: functional; procedure, shortened: as §1
[3] = test system: SW-620; experiment: Induction of apoptosis in human SW620 cells expressing p21 siRNA assessed as increase of expression of cleaved caspase-9 and caspase-3 at 10 uM after 24 hrs by immunoblotting; assay type: functional, cell-based
Procedure, shortened: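 Cells transfected with 100 nM scrambled or p21 siRNA for 4 h, then grown 24 h in complete medium and treated with 10 μM for 24 h. p21, caspase-9/-3 and cleaved forms analysed by 15% SDS-PAGE immunoblot with densitometry. Means ± SD, three experiments in triplicate.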

[4] = test system: HCT-116; experiment: Cytotoxicity against human HCT116 cells expressing p21 siRNA at 10 uM after 24 hrs by trypan blue staining; assay type: functional, cell-based
Procedure, shortened: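 Cells plated at 5 × 10^4 per well and transfected 4 h with 100 nM p21 or scrambled siRNA in OPTI-MEM, then grown 24 h in complete medium. Exposed to 10 μM for 24 h. Viability by trypan blue exclusion and direct counting. Means ± SD, three experiments in triplicate, compared with the scrambled-siRNA group.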

[5] = test system: HCT-116; experiment: Induction of apoptosis in human HCT116 cells assessed as reduction of Bcl-2 protein expression at 0.1 to 10 uM after 24 hrs by immunoblotting; assay type: functional, cell-based
Procedure, shortened: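 HCT-116 or SW-620 cells treated with 0–10 μM for 24 h, lysed, and run on 15% SDS-PAGE immunoblots. Probed for Bcl-2 (1:1000), Bax (1:500), caspase-9/-3 and their cleaved forms (1:1000), and β-actin (1:1000). Bands quantified by densitometry; means ± SD of three experiments in duplicate.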

[6] = test system: HCT-116; experiment: Induction of apoptosis in human HCT116 cells at 5 uM after 48 hrs using Annexin V-FITC and propidium iodide staining by flow cytometry (reference value: 7.6 +/- 3%); assay type: functional
Procedure, shortened: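 Subconfluent cells in RPMI 1640 + 10% FBS treated with 0–10 μM for 48 h. Harvested cells incubated 10 min with FITC-annexin V/PI, then analysed by flow cytometry (488/525 nm for annexin V-FITC, 488/675 nm for PI). Reported as % apoptotic cells, means ± SD of three experiments in triplicate.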

[7] = test system: SW-620; experiment: Effect on p27 expression in p53 deficient human SW620 cells at 0.5 to 10 uM after 24 hrs by immunoblotting; assay type: functional, cell-based
[8] = test system: HCT-116; experiment: Decrease of cyclin E expression in human HCT116 cells after 24 hrs by immunoblotting; assay type: functional, cell-based
Procedure, shortened: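 HCT-116 or SW-620 cells exposed to 0–10 μM for 24 h. Cells lysed in Tris/NaCl/EDTA/1% Triton X-100 buffer with protease and phosphatase inhibitors at 4 °C, protein measured by BCA. Lysates run on 10–12.5% SDS-PAGE and immunoblotted, ECL detection. Cdk2, cyclin A and cyclin E antibodies used at 1:500; β-actin as loading control.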

[9] = test system: SW-620; experiment: Cell cycle arrest in human SW620 cells assessed as accumulation at S phase at 0.5 uM after 48 hrs using propidium iodide staining by flow cytometry (reference value: 43.1 +/- 1%); assay type: functional
[10] = test system: SW-620; experiment: Cell cycle arrest in human SW620 cells assessed as accumulation at G2/M phase at 0.5 uM after 48 hrs using propidium iodide staining by flow cytometry (reference value: 9.1 +/- 0.3%); assay type: functional
[11] = test system: SW-620; experiment: Cell cycle arrest in human SW620 cells assessed as accumulation at S phase at 1 uM after 48 hrs using propidium iodide staining by flow cytometry (reference value: 43.1 +/- 1%); assay type: functional
[12] = test system: SW-620; experiment: Cell cycle arrest in human SW620 cells assessed as accumulation at G0/G1 phase at 2 uM after 48 hrs using propidium iodide staining by flow cytometry (reference value: 47.8 +/- 1.2%); assay type: functional
[13] = test system: SW-620; experiment: Cell cycle arrest in human SW620 cells assessed as accumulation at S phase at 2 uM after 48 hrs using propidium iodide staining by flow cytometry (reference value: 43.1 +/- 1%); assay type: functional
[14] = test system: SW-620; experiment: Cell cycle arrest in human SW620 cells assessed as accumulation at G0/G1 phase at 5 uM after 48 hrs using propidium iodide staining by flow cytometry (reference value: 47.8 +/- 1.2%); assay type: functional
[15] = test system: SW-620; experiment: Cell cycle arrest in human SW620 cells assessed as accumulation at S phase at 5 uM after 48 hrs using propidium iodide staining by flow cytometry (reference value: 43.1 +/- 1%); assay type: functional
[16] = test system: HCT-116; experiment: Cell cycle arrest in human HCT116 cells assessed as accumulation at G0/G1 phase at 1 uM after 48 hrs using propidium iodide staining by flow cytometry (reference value: 56.7 +/- 1.9%); assay type: functional
[17] = test system: HCT-116; experiment: Cell cycle arrest in human HCT116 cells assessed as accumulation at G2/M phase at 0.5 uM after 48 hrs using propidium iodide staining by flow cytometry (reference value: 7.1 +/- 0.3%); assay type: functional
[18] = test system: HCT-116; experiment: Cell cycle arrest in human HCT116 cells assessed as accumulation at S phase at 0.5 uM after 48 hrs using propidium iodide staining by flow cytometry (reference value: 36.3 +/- 1.7%); assay type: functional
[19] = Cytotoxicity against human CCD-112CoN cells assessed as cell viability up to 10 uM after 24 to 72 hrs; assay type: cell-based
Procedure, shortened: (§2)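 Cells seeded at 10^5 per well in RPMI 1640/10% FBS at 37 °C. Subconfluent cells exposed to 0, 0.1, 0.5, 1, 2, 5 or 10 μM for 48 h, or to 10 μM for 24, 48 and 72 h; ethanol vehicle, at most 0.01% v/v final. Cells trypsinized and counted by hemocytometer. Viability as % of control, means ± SD, three experiments in triplicate.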

[20] = test system: HCT-116; experiment: Cytotoxicity against human HCT116 cells at 0.1 to 10 uM; assay type: functional, cell-based; settings: TDE = time-dependent effect; procedure, shortened: as §2
[21] = test system: SW-620; experiment: Cytotoxicity against human SW620 cells after 24 to 72 hrs; assay type: functional, cell-based; procedure, shortened: as §2
[22] = test system: HCT-116; experiment: Cell cycle arrest in human HCT116 cells assessed as accumulation at G0/G1 phase at 0.1 uM after 48 hrs using propidium iodide staining by flow cytometry (reference value: 56.7 +/- 1.9%); assay type: functional

**Q.** Which Activity [1] does the source give for CC(C)c1cccc(=O)c(O)c1 [HINOKITIOL] here?
**A.** 252 mg

**Q.** And the Activity [2]?
**A.** 245 mg

**Q.** And the Activity [3]?
**A.** inactive

**Q.** And the Activity [4]?
**A.** inactive

**Q.** And the Activity [5]?
**A.** Active

**Q.** And the Activity [6]?
**A.** 15.6%

**Q.** And the Activity [7]?
**A.** inactive

**Q.** What about the Activity [8] of the same compound?
**A.** Dose-dependent effect

**Q.** What about the Activity [9] of the same compound?
**A.** 43.3%

**Q.** And the Activity [10]?
**A.** 8.4%

**Q.** What about the Activity [11] of the same compound?
**A.** 47.7%

**Q.** And the Activity [12]?
**A.** 43.1%

**Q.** What about the Activity [13] of the same compound?
**A.** 52.4%

**Q.** What about the Activity [14] of the same compound?
**A.** 40.8%

**Q.** And the Activity [15]?
**A.** 51.9%

**Q.** What about the Activity [16] of the same compound?
**A.** 55.1%

**Q.** And the Activity [17]?
**A.** 8%

**Q.** And the Activity [18]?
**A.** 35.4%

**Q.** What about the Activity [19] of the same compound?
**A.** Non-toxic

**Q.** What about the Activity [20] of the same compound?
**A.** tde

**Q.** What about the IC50 [21] of the same compound?
**A.** 4.4 µM

**Q.** And the “growth inhibition (GI)” value [21]?
**A.** Dose-dependent effect

**Q.** And the Activity [22]?
**A.** 58.1%
